Here are results for four molecules from ChEMBL document CHEMBL3232916, “1-(4-Methoxyphenyl)-5-(3,4,5-trimethoxyphenyl)-1H-1,2,4-triazole-3-carboxamides: synthesis, molecular modeling, evaluation of their anti-inflammatory activity and ulcerogenicity” (Eur J Med Chem, 2014).

Series [1] deals with Rattus norvegicus. Briefly: Antiinflammatory activity in albino rat assessed as inhibition of carrageenan-induced paw edema at 0.28 mmol/kg, po administered 30 mins before carrageenan challenge measured after 3 hrs relative to indomethacin. The format is functional. Particulars: read-out: INH. In outline: (§1)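 Calculated from the 3 h % edema inhibition in carrageenan paw edema (male albino rats, oral dosing in 0.5% CMC 30 min before 1% carrageenan subplantar injection). Expressed as % of the inhibition given by the reference drug in the same assay.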

Series [2] deals with Rattus norvegicus. Briefly: Ulcerogenic effect in albino rat assessed as ulcer index at 0.28 mmol/kg, po. Particulars: in vivo. It is filed as toxicity, organism-based. In short, it runs like this:
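Rat gastric ulcers were graded by area: level I <1 mm², level II 1–3 mm², level III >3 mm². Ulcer index = 1×(level I count) + 2×(level II) + 3×(level III). Reported as mean ± S.E.M., n = 4.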

In series [3] the test system is Rattus norvegicus. Briefly: Antiinflammatory activity in albino rat assessed as inhibition of carrageenan-induced paw edema at 0.28 mmol/kg, po administered 30 mins before carrageenan challenge measured after 5 hrs relative to control. It is filed as functional. In short, it runs like this:
(§2)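 Male albino rats, n = 4 per group. Dosed orally as a suspension in 0.5% w/v CMC in water; controls received CMC alone. 0.1 mL of freshly prepared 1% carrageenan in saline was injected subplantar into the right hind paw 30 min after dosing, with saline in the left paw. Right paw thickness was read by Vernier caliper before and at 1–5 h. Result is % decrease in edema vs control, mean ± S.E.M.; one-way ANOVA.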

The test system of series [4] is Rattus norvegicus. Put plainly: Antiinflammatory activity in albino rat assessed as inhibition of carrageenan-induced paw edema at 0.28 mmol/kg, po administered 30 mins before carrageenan challenge measured after 3 hrs relative to control. It is filed as functional. In outline:
as §2
(In general: In the carrageenan paw model, swelling and tenderness develop within hours.)

Series [5] has as its system Rattus norvegicus. Briefly: Antiinflammatory activity in albino rat assessed as inhibition of carrageenan-induced paw edema at 0.28 mmol/kg, po administered 30 mins before carrageenan challenge measured after 2 hrs relative to control. It is filed as functional. In outline: as §2
Series [6] deals with Rattus norvegicus. Put plainly: Antiinflammatory activity in albino rat assessed as inhibition of carrageenan-induced paw edema at 0.28 mmol/kg, po administered 30 mins before carrageenan challenge measured after 4 hrs relative to control. The format is functional. In outline: as §2
Series [7] has as its system Rattus norvegicus. Put plainly: Antiinflammatory activity in albino rat assessed as inhibition of carrageenan-induced paw edema at 0.28 mmol/kg, po administered 30 mins before carrageenan challenge measured after 3 hrs relative to celecoxib. The format is functional. Particulars: read-out: INH. In short, it runs like this: as §1
Series [8] has as its system Rattus norvegicus. Briefly: Ulcerogenic effect in albino rat assessed as morphology using hematoxylin and eosin staining at 0.28 mmol/kg, po by light microscopic analysis. The format is toxicity, organism-based. Particulars: in vivo. In outline: (§3)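 Stomach sections were dewaxed through graded alcohols to water and stained with haematoxylin for 5–7 min. They were differentiated 5–10 s in 1% HCl in 70% alcohol, then stained with 1% eosin for 10 min, with tap-water washes between steps. The sections were then examined by light microscopy for mucosal and glandular changes.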

In series [9] the test system is Rattus norvegicus. Briefly: Antiinflammatory activity in albino rat assessed as inhibition of carrageenan-induced paw edema at 0.28 mmol/kg, po administered 30 mins before carrageenan challenge measured after 1 hr relative to control. The format is functional. In short, it runs like this: as §2
Series [10] concerns Rattus norvegicus. Put plainly: Ulcerogenic effect in albino rat assessed as capillary inflammatory cells using hematoxylin and eosin staining at 0.28 mmol/kg, po by light microscopic analysis. It is filed as toxicity, organism-based. Particulars: in vivo. In outline:
as §3

Series [11] has as its system Rattus norvegicus. Put plainly: Ulcerogenic effect in albino rat assessed as loss of mucosal membrane using hematoxylin and eosin staining at 0.28 mmol/kg, po by light microscopic analysis. Particulars: in vivo. It is filed as toxicity, organism-based. In short, it runs like this: as §3
Series [12] deals with Rattus norvegicus. Put plainly: Ulcerogenic effect in albino rat assessed as apoptotic glandular epithelial cells using hematoxylin and eosin staining at 0.28 mmol/kg, po by light microscopic analysis. The format is toxicity, organism-based, Epithelial cell. Particulars: in vivo. In short, it runs like this:
as §3

The target of series [13] is T1, Prostaglandin G/H synthase 1 (Ovis aries, UniProt P05979).
T1 sequence (P05979 whole entry): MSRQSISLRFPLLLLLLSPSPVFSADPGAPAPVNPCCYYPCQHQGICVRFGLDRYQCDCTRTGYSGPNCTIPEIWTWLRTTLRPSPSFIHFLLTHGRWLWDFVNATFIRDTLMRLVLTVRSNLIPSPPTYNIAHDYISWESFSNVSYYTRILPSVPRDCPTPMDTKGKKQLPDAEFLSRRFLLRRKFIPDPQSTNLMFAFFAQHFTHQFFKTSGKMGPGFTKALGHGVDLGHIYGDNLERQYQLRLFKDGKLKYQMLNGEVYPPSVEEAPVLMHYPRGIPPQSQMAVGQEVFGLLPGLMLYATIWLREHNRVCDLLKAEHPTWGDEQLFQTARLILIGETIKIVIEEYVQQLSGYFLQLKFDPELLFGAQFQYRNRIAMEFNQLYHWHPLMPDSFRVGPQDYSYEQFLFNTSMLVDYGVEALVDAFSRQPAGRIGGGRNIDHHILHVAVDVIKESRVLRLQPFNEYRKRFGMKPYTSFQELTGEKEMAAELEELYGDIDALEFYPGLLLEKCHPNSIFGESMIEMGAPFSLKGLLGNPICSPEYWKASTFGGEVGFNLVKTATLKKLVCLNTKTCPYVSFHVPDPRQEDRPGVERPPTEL
Briefly: Inhibition of ovine COX1 assessed as prostaglandin F2alpha level.

The target in series [14] is T2, Prostaglandin G/H synthase 2 (Homo sapiens, UniProt P35354).
T2 sequence (P35354 whole entry): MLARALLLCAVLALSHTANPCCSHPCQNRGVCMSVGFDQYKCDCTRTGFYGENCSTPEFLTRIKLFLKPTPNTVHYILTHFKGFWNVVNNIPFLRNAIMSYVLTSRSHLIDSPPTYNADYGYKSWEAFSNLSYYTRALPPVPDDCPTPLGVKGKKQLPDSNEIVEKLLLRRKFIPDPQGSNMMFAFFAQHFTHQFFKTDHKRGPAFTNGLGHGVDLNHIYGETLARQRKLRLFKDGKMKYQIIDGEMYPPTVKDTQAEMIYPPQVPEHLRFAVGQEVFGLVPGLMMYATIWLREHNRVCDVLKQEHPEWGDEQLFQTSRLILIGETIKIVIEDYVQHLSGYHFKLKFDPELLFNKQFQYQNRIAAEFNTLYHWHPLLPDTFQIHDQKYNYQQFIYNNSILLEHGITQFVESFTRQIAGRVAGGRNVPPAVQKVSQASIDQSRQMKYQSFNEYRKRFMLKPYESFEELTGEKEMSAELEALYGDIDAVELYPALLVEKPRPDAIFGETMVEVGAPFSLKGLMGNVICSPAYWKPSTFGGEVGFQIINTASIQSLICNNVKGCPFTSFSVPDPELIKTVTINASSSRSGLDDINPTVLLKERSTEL
Put plainly: Inhibition of human recombinant COX2 assessed as prostaglandin F2alpha level.

Series [15] can be described thus: Selectivity ratio IC50 for ovine COX1 to IC50 for human recombinant COX2.

As a reminder, the inhibition in vivo is the relative decrease from the control value, in per cent. `COc1ccc(-n2nc(C(=O)Nc3ccccc3C)nc2-c2cc(OC)c(OC)c(OC)c2)cc1`: the paw edema inhibition relative to indomethacin at 280 µmol/kg in the series with Rattus norvegicus [1] worked out at 64%. The UI in the series with Rattus norvegicus [2] was determined as 1.5. In addition, the inhibition in vivo at 280 µmol/kg worked out at 47% in the series with Rattus norvegicus [3]; 50% with Rattus norvegicus [4]; 30% with Rattus norvegicus [5]; 46% with Rattus norvegicus [6]; 19% in the series on Rattus norvegicus [9]. The paw edema inhibition relative to celecoxib at 280 µmol/kg in the series on Rattus norvegicus [7] came out at 74%. Moreover, the Activity result with Rattus norvegicus [8] is reported as “Non-toxic”.

Turning to `COc1ccc2c(c1)c(CC(=O)O)c(C)n2C(=O)c1ccc(Cl)cc1` [INDOMETHACIN], the UI in the series with Rattus norvegicus [2] came to 41. Besides, the inhibition in vivo at 280 µmol/kg was determined as 86% in the series with Rattus norvegicus [3]; 78% in the series with Rattus norvegicus [4]; 68% in the series with Rattus norvegicus [5]; 81% in the series with Rattus norvegicus [6]; 55% with Rattus norvegicus [9]. Moreover, the Activity entry in the series on Rattus norvegicus [10], in the series with Rattus norvegicus [11] and with Rattus norvegicus [12] was “Toxic” in each case.

One may read the IC50 as the concentration that inhibits the measured activity by half. For the molecule `COc1ccc(-n2nc(C(=O)NN)nc2-c2cc(OC)c(OC)c(OC)c2)cc1`, the results for the IC50 in series [13] and in series [14] were 39.8 µM and 46.3 µM, respectively. Also, the paw edema inhibition relative to indomethacin at 280 µmol/kg in the series on Rattus norvegicus [1] came out at 73%. The UI in the series with Rattus norvegicus [2] is given as 2. For the same molecule, the inhibition in vivo at 280 µmol/kg in the series with Rattus norvegicus [3] turned out to be 56%; in the series with Rattus norvegicus [4], 57%; in the series on Rattus norvegicus [5], 47%; in the series with Rattus norvegicus [6] it was 54%; in the series on Rattus norvegicus [9], 36%. In addition, the Ratio IC50 in series [15] was found to be 0.86. The paw edema inhibition relative to celecoxib at 280 µmol/kg in the series with Rattus norvegicus [7] was determined as 84%.

As to `CNC(=O)c1nc(-c2cc(OC)c(OC)c(OC)c2)n(-c2ccc(OC)cc2)n1`, the IC50 in series [13] amounted to 45.9 µM; in series [14], 68.2 µM. The paw edema inhibition relative to indomethacin at 280 µmol/kg in the series on Rattus norvegicus [1] came out at 95%. The UI in the series on Rattus norvegicus [2] worked out at 7.5. In addition, the inhibition in vivo at 280 µmol/kg in the series with Rattus norvegicus [3] amounted to 50%; with Rattus norvegicus [4] it was 74%; in the series on Rattus norvegicus [5], 74%; with Rattus norvegicus [6], 65%; in the series with Rattus norvegicus [9] it was 56%. Besides, in [15], the Ratio IC50 turned out to be 0.67. In addition, the paw edema inhibition relative to celecoxib at 280 µmol/kg with Rattus norvegicus [7] worked out at 109%.
